The test system of one data set is A549 lung cancer cells. Description: In vitro antitumor MTT assay, A549. It is filed as cell-based, human. Conditions: for IC50: Homo sapiens, A549, 24 h, read-out: IC50 A549; for selectivity index to A549: WISH versus A549. Put shortly: (§1)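 ATCC cell lines grown in RPMI-1640 with 10% FBS, penicillin/streptomycin, at 37 °C and 5% CO2. Seeded at 1.0×10^4 cells/well for 48 h, then treated 24 h with a range of test compound concentrations. MTT (5 mg/mL solution) added for 4 h; formazan dissolved in DMSO and read at 570 nm. IC50 from percent viability; mean ± S.D. of three separate experiments.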
A general note: Formazan colour is commonly taken as a measure of viable cells.

The test system of data set [1] is Caco-2 colon cancer cells. The data set is described as follows: In vitro antitumor MTT assay, Caco-2. Conditions: Homo sapiens, Caco-2, 24 h, read-out: IC50 Caco-2. The data set is classed as cell-based, human. A digest of the protocol:
as §1

For another data set, the system named is MDA breast cancer cells. Description: In vitro antitumor MTT assay, MDA. It is filed as cell-based, human. To be noted: for IC50: Homo sapiens, 24 h, read-out: IC50 MDA; for selectivity index to MDA: WISH versus MDA. Put shortly:
as §1

For a further data set, the system named is WISH normal cell line. The data set is described as follows: Cytotoxic effect against normal cell line. Conditions: read-out: IC50 WISH. It is filed as cell-based.
Another data set concerns HepG-2 hepatoma cells. Description: In vitro antitumor MTT assay, HepG-2. The data set is classed as cell-based, human. To be noted: for selectivity index to HepG-2: WISH versus HepG-2; for IC50: read-out: IC50 HepG-2, MTT, 24 h treatment, mean of three experiments. A digest of the protocol:
as §1

The nature of data set [2]: In vitro antitumor MTT assay, Caco-2. To be noted: human, Caco-2. It is filed as cell-based, human. Put shortly:
as §1

The target of the next data set is VEGFR-2 kinase (Homo sapiens, UniProt P35968). Description: biochemical. To be noted: VEGFR-2, IC50, VEGFR-2 Kinase Assay Kit (BPS-Bioscience), luminescence.
VEGFR-2 kinase, sequence (P35968 20-1356): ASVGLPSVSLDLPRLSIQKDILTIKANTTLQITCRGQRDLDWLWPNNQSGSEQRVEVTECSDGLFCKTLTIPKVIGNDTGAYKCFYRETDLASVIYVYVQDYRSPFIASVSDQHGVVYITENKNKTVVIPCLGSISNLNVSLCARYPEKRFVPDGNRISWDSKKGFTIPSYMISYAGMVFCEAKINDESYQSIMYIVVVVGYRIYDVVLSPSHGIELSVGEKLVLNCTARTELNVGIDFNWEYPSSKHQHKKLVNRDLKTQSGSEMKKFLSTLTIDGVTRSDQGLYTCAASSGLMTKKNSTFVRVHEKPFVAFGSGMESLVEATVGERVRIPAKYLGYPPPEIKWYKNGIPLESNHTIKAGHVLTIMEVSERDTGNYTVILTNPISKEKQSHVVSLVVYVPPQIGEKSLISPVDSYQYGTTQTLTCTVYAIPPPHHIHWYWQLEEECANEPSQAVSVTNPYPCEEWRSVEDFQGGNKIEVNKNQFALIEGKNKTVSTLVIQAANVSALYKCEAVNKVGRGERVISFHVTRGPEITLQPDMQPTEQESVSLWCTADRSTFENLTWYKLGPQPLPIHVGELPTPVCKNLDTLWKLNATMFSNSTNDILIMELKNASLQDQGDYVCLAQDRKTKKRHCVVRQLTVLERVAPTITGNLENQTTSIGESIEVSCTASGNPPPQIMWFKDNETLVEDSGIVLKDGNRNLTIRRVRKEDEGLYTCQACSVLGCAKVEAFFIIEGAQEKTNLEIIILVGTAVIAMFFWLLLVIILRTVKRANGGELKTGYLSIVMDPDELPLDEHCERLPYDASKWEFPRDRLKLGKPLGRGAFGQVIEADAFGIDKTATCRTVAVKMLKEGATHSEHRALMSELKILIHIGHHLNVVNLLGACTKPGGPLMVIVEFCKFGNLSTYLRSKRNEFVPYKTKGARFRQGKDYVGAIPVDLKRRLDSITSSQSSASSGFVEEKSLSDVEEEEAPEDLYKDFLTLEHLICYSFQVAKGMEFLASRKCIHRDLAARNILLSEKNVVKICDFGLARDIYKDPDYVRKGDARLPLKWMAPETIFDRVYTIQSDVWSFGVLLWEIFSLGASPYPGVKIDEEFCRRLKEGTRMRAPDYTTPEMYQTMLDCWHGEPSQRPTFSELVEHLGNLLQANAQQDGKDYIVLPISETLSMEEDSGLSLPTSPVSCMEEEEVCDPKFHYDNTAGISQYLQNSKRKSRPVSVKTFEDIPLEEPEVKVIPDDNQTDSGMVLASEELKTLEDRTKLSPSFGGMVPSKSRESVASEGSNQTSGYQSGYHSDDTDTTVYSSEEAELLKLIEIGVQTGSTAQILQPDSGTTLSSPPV

Take `O=C(CN1CCN(c2nc3ccccc3[nH]c2=O)CC1)Nc1ccc(Cl)cc1` [Compound 13c, N-(4-chlorophenyl)-2-(4-(3-oxo-3,4-dihydroquinoxalin-2-yl)piperazin-1-yl)acetamide]: the IC50 (as a rule, the concentration that inhibits the measured activity by half) in the data set on A549 lung cancer cells is 12.8 µM; in data set [1], 9.05 µM; with MDA breast cancer cells it was 12.1 µM; in the data set on WISH normal cell line it was 42.1 µM.

On to `COc1ccc(NC(=O)CN2CCN(c3nc4ccccc4[nH]c3=O)CC2)cc1` [Compound 13b, N-(4-methoxyphenyl)-2-(4-(3-oxo-3,4-dihydroquinoxalin-2-yl)piperazin-1-yl)acetamide], for which the IC50 with A549 lung cancer cells came out at 11 µM; in the data set with HepG-2 hepatoma cells, 8.83 µM; in data set [1], 10.5 µM; with MDA breast cancer cells, 14.7 µM; in the data set with WISH normal cell line, 109 µM; against VEGFR-2 kinase, 0.471 ± 0.034 µM. Moreover, the “selectivity index to A549” value with A549 lung cancer cells was 9.94. The “selectivity index to HepG-2” value in the data set on HepG-2 hepatoma cells stood at 12.35. In addition, in data set [2], the selectivity ratio at 24 h was 10.4. Moreover, the “selectivity index to MDA” value with MDA breast cancer cells is reported as 7.40.

`O=C(CN1CCN(c2nc3ccccc3[nH]c2=O)CC1)NCc1ccccc1` [Compound 14, N-benzyl-2-(4-(3-oxo-3,4-dihydroquinoxalin-2-yl)piperazin-1-yl)acetamide]: the concentration for half-maximal inhibition (IC50) in the data set on A549 lung cancer cells came out at 14.7 µM; in data set [1], 16.6 µM; with MDA breast cancer cells, 20 µM; in the data set on WISH normal cell line it was 35.7 µM.

Consider `CC(=O)c1ccc(NC(=O)CN2CCN(c3nc4ccccc4[nH]c3=O)CC2)cc1` [Compound 13f, N-(4-acetylphenyl)-2-(4-(3-oxo-3,4-dihydroquinoxalin-2-yl)piperazin-1-yl)acetamide], for which the IC50 was determined as 11.3 µM in the data set on A549 lung cancer cells; 8.4 µM in the data set with HepG-2 hepatoma cells; 9.01 µM in data set [1]; 16.4 µM with MDA breast cancer cells; 54.8 µM in the data set on WISH normal cell line; 0.465 ± 0.046 µM on VEGFR-2 kinase.

With `O=C(CN1CCN(c2nc3ccccc3nc2Cl)CC1)Nc1ccc(Cl)cc1` [Compound 10c, N-(4-chlorophenyl)-2-(4-(3-chloroquinoxalin-2-yl)piperazin-1-yl)acetamide], the concentration for half-maximal inhibition (IC50) with A549 lung cancer cells amounted to 9.57 µM; in data set [1], 9.42 µM; with MDA breast cancer cells, 11.3 µM; in the data set on WISH normal cell line, 48 µM.

For `O=C(CN1CCN(c2nc3ccccc3[nH]c2=O)CC1)Nc1ccc([N+](=O)[O-])cc1` [Compound 13g, N-(4-nitrophenyl)-2-(4-(3-oxo-3,4-dihydroquinoxalin-2-yl)piperazin-1-yl)acetamide], the IC50 is 10.5 µM in the data set on A549 lung cancer cells, 19.4 µM in data set [1], 24.6 µM with MDA breast cancer cells and 38.6 µM in the data set with WISH normal cell line.

For `Cc1ccc(NC(=O)CN2CCN(c3nc4ccccc4nc3Cl)CC2)cc1` [Compound 10e, 2-(4-(3-chloroquinoxalin-2-yl)piperazin-1-yl)-N-(p-tolyl)acetamide], the IC50 with A549 lung cancer cells is 11.6 µM; in data set [1], 16.3 µM; in the data set on MDA breast cancer cells it was 14.3 µM; in the data set on WISH normal cell line it was 106 µM; at VEGFR-2 kinase it was 0.241 ± 0.021 µM. Moreover, the “selectivity index to A549” value in the data set with A549 lung cancer cells is recorded as 9.18. The “selectivity index to HepG-2” value in the data set on HepG-2 hepatoma cells worked out at 13.17. The selectivity ratio at 24 h in data set [2] is 6.51. Besides, the “selectivity index to MDA” value in the data set with MDA breast cancer cells turned out to be 7.43.

For the compound `O=C(CN1CCN(c2nc3ccccc3nc2Cl)CC1)Nc1ccccc1` [Compound 10a, 2-(4-(3-chloroquinoxalin-2-yl)piperazin-1-yl)-N-phenylacetamide], the half-inhibitory concentration (IC50) was 9.03 µM in the data set on A549 lung cancer cells, 14.2 µM in data set [1], 14.4 µM with MDA breast cancer cells and 30.5 µM in the data set on WISH normal cell line.

For the compound `CC(=O)c1ccc(NC(=O)CN2CCN(c3nc4ccccc4nc3Cl)CC2)cc1` [Compound 10f, N-(4-acetylphenyl)-2-(4-(3-chloroquinoxalin-2-yl)piperazin-1-yl)acetamide], the IC50 with A549 lung cancer cells worked out at 10.3 µM; in data set [1], 28.4 µM; in the data set on MDA breast cancer cells, 16.1 µM; with WISH normal cell line, 65.5 µM.

Take `CNC(=O)c1cc(Oc2ccc(NC(=O)Nc3ccc(Cl)c(C(F)(F)F)c3)cc2)ccn1` [Sorafenib, reference compound]: the half-inhibitory concentration (IC50) with A549 lung cancer cells is 14.1 µM; in data set [1], 9.25 µM; in the data set with MDA breast cancer cells it was 10.8 µM.

Take `O=C(CN1CCN(c2nc3ccccc3nc2Cl)CC1)Nc1ccc(F)cc1` [Compound 10d, 2-(4-(3-chloroquinoxalin-2-yl)piperazin-1-yl)-N-(4-fluorophenyl)acetamide]: the IC50 in the data set on A549 lung cancer cells is 10.9 µM; in data set [1], 32.8 µM; in the data set with MDA breast cancer cells, 16.6 µM; in the data set on WISH normal cell line it was 82.2 µM.

Regarding `Cc1ccc(NC(=O)CN2CCN(c3nc4ccccc4[nH]c3=O)CC2)cc1` [Compound 13e, 2-(4-(3-oxo-3,4-dihydroquinoxalin-2-yl)piperazin-1-yl)-N-(p-tolyl)acetamide], the half-inhibitory concentration (IC50) came out at 12.6 µM with A549 lung cancer cells, 14.3 µM in data set [1], 18.5 µM with MDA breast cancer cells and 39.6 µM with WISH normal cell line.

`COc1ccc(NC(=O)CN2CCN(c3nc4ccccc4nc3Cl)CC2)cc1` [Compound 10b, 2-(4-(3-chloroquinoxalin-2-yl)piperazin-1-yl)-N-(4-methoxyphenyl)acetamide]: the IC50 in the data set with A549 lung cancer cells was 6.48 µM; in data set [1] it was 14.6 µM; with MDA breast cancer cells, 11.6 µM; in the data set on WISH normal cell line, 45.7 µM.

In the case of `O=C(CN1CCN(c2nc3ccccc3[nH]c2=O)CC1)Nc1ccccc1` [Compound 13a, 2-(4-(3-oxo-3,4-dihydroquinoxalin-2-yl)piperazin-1-yl)-N-phenylacetamide], the concentration for half-maximal inhibition (IC50) in the data set on A549 lung cancer cells was 11.2 µM; in data set [1], 13.2 µM; in the data set on MDA breast cancer cells it was 17.9 µM; in the data set with WISH normal cell line, 106 µM; at VEGFR-2 kinase it was 0.258 ± 0.023 µM.

As to `O=C(CN1CCN(c2nc3ccccc3nc2Cl)CC1)Nc1ccc([N+](=O)[O-])cc1` [Compound 10g, 2-(4-(3-chloroquinoxalin-2-yl)piperazin-1-yl)-N-(4-nitrophenyl)acetamide], the half-maximal inhibitory concentration (IC50) in the data set on A549 lung cancer cells amounted to 8.36 µM; in data set [1], 15.9 µM; in the data set on MDA breast cancer cells, 10.5 µM; with WISH normal cell line, 85 µM; on VEGFR-2 kinase, 0.332 ± 0.028 µM.

Consider `O=C(CN1CCN(c2nc3ccccc3[nH]c2=O)CC1)Nc1ccc(F)cc1` [Compound 13d, N-(4-fluorophenyl)-2-(4-(3-oxo-3,4-dihydroquinoxalin-2-yl)piperazin-1-yl)acetamide], for which the IC50 in the data set with A549 lung cancer cells worked out at 13.4 µM; with HepG-2 hepatoma cells, 8.35 µM; in data set [1] it was 13 µM; in the data set with MDA breast cancer cells it was 14.4 µM; in the data set on WISH normal cell line, 60.5 µM; at VEGFR-2 kinase, 0.602 ± 0.048 µM.

The values are drawn from publication PMC8904266 (Drug Design, Development and Therapy, 2022).
